Screens as filed in PubChem BioAssay.
HCT116 PTEN-null = growth suppression of PTEN-null HCT116, primary screen, cell-based, CellTiter-Glo; HCT116 PTEN-null viability, 60 h; active compounds read low; 140,000 compounds, 1.2% hits; viability, % at 10 µM;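 active means viability at or below a set limit, 4 SD under the median of all tested compounds, cut at about 3.7% in these data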;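 further: PTEN knockout HCT116 line with beta catenin targeted HCT116 as companion control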
HUVEC inhibit = inhibitors of HUVEC proliferation, primary screen, cell-based, 384-well; CellTiter-Glo luminescence, 72 h; active compounds read low; viability, % at 10 µM (by protocol); 86,000 compounds, 1.1% hits; AID 648, 2007;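 active means viability at or below 30%; inactive means viability above 30%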;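 further: 100% = median luminescence of DMSO-only cell control wells on each plate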
Lung fibro prol = antiproliferative effect on LL 47 fibroblasts – human, LL 47 cells, CellTiter-Glo luminescence, primary screen; viability, % at 10 µM; 85,000 compounds, 1.1% hits; LL 47 human lung fibroblast viability, ATP luminescence; active compounds read low;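 active means viability at or below 50% in the single dose screen; inactive means viability above 50%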;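 further: compound exposure lasted 72 h before the ATP readout; 100% = median luminescence of untreated cell-only wells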
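Material: human lung fibroblast line LL 47, low passage; Evaluation: viability percentage against median untreated-cell control; Buffer or medium: 15% FBS in IMEM; Incubation: 72 h compound exposure at 37 °C after overnight plating; Dosing: 0.1% DMSO in all compound wells; Measured by: CellTiter-Glo luminescence.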
H69AR inhibit = proliferation blockers of H69AR lung cancer cells, primary screen, cell-based, human, 86K library; viability, % at 10 µM; AID 598, 2007; 85,000 compounds, 6% hits; H69AR lung tumor viability, ATP luminescence, 72 h; active compounds read low;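 active means viability at or below 40%; inactive means viability above 40%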;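 further: multidrug resistant small cell line overexpressing MRP-1 efflux transporter; 100% = mean luminescence of untreated control wells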
bCat KO growth = primary screen for growth suppressors in beta-catenin knockout HCT116 cells (colon tumor, human); HCT116 beta-catenin knockout viability, CellTiter-Glo, 60 h; active compounds read low; viability, % at 10 µM; 140,000 compounds, 1.5% hits;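 active means viability at or under a set limit, the compound median less 4 SD, cut at about 6% in these data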;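 further: 0% = Hyamine 1622 control at 20 µM and 100% = untreated cell control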
* marks the source's active call; other numbers are inactive results; / = no result given. Many of the other results were omitted from the sample, so hits are more common in it than they were.

SMILES	HCT116 PTEN-null	HUVEC inhibit	Lung fibro prol	H69AR inhibit	bCat KO growth
Cc1ccc2c(CC(=O)Nc3ccc(N4CCN(C)CC4)cc3C)coc2c1	44.4	15.3*	69.1	21.7*	46.1
Cc1c(/C=N/n2cnnc2)c2ccccc2n1CCOc1ccccc1	100.9	76.7	/	32.3*	94.0
C=CCNCc1cccn1-c1ccccc1	81.3	97.2	107.5	96.5	83.9
Cc1cc2c(cc1C)CSC(c1c(O)ccc3ccccc13)SC2	5.8	1.7*	67.3	1.6*	4.6*
CCOC(=O)c1c(N)sc2c(OC)c(Br)ccc12	82.8	26.6*	96.4	78.1	97.5
CC1=[N+](C)c2ccc3ccccc3c2C1(C)C	7.5	/	/	/	12.6
CCc1cc(SC#N)cc(CC)c1NC(=O)CCl	1.6*	/	/	/	1.9*
O=C(Cc1ccc(Cl)cc1)NN1C(=O)c2ccccc2C1=O	111.5	/	/	/	98.8
CCOC(=O)C1=C(O)/C(=C\c2ccc(CNC(=O)C(=O)Nc3ccc(C)c(C)c3)o2)N=C1C	99.7	99.3	90.7	97.7	92.4
COc1ccc(OC)c(C2C=C(c3ccc(C)c(C)c3)Nc3nnnn32)c1 (stereo not drawn)	90.2	60.4	64.2	14.5*	110.0
C/C(=N\NC(=S)Nc1cc(S(=O)(=O)N2CCOCC2)ccc1Cl)c1ccccc1F	59.7	/	/	/	59.4
CCOC(=O)c1sc(NC(=O)Nc2cccc(Cl)c2)cc1C	2.4*	/	/	/	3.6*
COC(=O)c1cc(NC(=O)CC2SC(=Nc3ccccc3)N(CCc3c[nH]c4ccccc34)C2=O)cc(C(=O)OC)c1 (stereo not drawn)	29.4	/	/	/	43.1
COc1ccc2[nH]c3nc(SCC(=O)Nc4ccc5c(c4)OCO5)nnc3c2c1	74.0	/	/	/	74.5
NNc1ncnc2c1cnn2-c1ccccc1	77.0	72.9	91.5	20.3*	75.5
Cc1oc(-c2ccc(Cl)cc2)nc1CN1CCC(C(=O)N2CCN(c3ccccn3)CC2)CC1	/	55.6	93.2	65.8	/
CCOC(=O)CC(=O)CSc1nc2c(c(C)c1C#N)CCC2	82.3	78.5	103.5	12.1*	94.2
CCC(C)COC(=O)C(C#N)c1nc2ccccc2nc1N1CCCCC1 (stereo not drawn)	76.5	103.7	98.2	82.3	74.4
COc1ccccc1C(=O)N1CCN(c2cccc(Cl)c2)CC1	12.3	50.3	46.4*	58.4	11.3
CCNC(=S)SCCOc1ccc(C)cc1	88.7	/	/	/	92.0
O=C1CC(c2ccco2)CC2=C1C1c3ccccc3C(=O)N1c1ccccc1N2 (stereo not drawn)	5.8	71.2	87.1	46.5	8.1
CN1C(=O)N(C)C2(c3ccccc3)Nn3c(s/c(=C/c4ccccc4)c3=O)=NC12c1ccccc1 (stereo not drawn)	74.0	103.0	90.7	38.3*	64.7
CC(NC(=O)c1ccc(Br)cc1)c1ccccc1 (stereo not drawn)	87.8	/	/	/	84.1
CCCCCCCC(=O)NC(Nc1ccc(S(N)(=O)=O)cc1)C(Cl)(Cl)Cl (stereo not drawn)	64.7	/	/	/	56.7
O=C(NC(=S)Nc1cc(-c2nc3ccccc3[nH]2)ccc1Cl)c1ccc2c(c1)OCO2	1.5*	/	/	/	1.6*
SMILES	HCT116 PTEN-null	HUVEC inhibit	Lung fibro prol	H69AR inhibit	bCat KO growth
CCC(C(=O)N1CCc2ccccc2C1)n1nc(C)n2c(cc3occc32)c1=O (stereo not drawn)	92.2	/	/	/	105.7
O=C(N/N=C/c1c[nH]c2ccccc12)c1cccc([N+](=O)[O-])c1	79.1	/	/	/	89.1
CCOc1cc2[nH]c(=O)n(CC3CCC(C(=O)NC4CCCCC4)CC3)c(=O)c2cc1OCC (stereo not drawn)	/	29.8*	100.4	90.4	/
CS(=O)(=O)c1ccc2nc(NC(=O)Cc3ccccc3)sc2c1	/	92.4	99.8	72.2	/
COC(=O)c1ccc(OC(=O)c2ccccc2F)cc1	103.1	/	/	/	99.9
C(=C\c1ccccc1)/CSc1nnc(-c2ccccc2)n1Cc1ccco1	12.4	43.2	47.2*	17.9*	10.3
O=C(NC(=S)N(CCCCO)C1CCCCC1)c1sc2ccccc2c1Cl	40.4	/	/	/	46.5
CSc1nsc(/C=C/Nc2ccc(Cl)cc2)c1C#N	78.6	/	/	/	83.1
CC1(C)Cc2nc3oc4c(=O)n(CC(=O)Nc5ccccc5)cnc4c3cc2CO1	89.7	/	/	/	88.1
CCOC(=O)N1CC=C2C(C#N)=C(N)C(C#N)(C#N)[C@H](c3cccs3)C2C1 (stereo partly drawn)	85.9	83.0	92.1	37.1*	93.4
COc1ccc(N2C(N)=C(C#N)C(c3cccnc3)C3=C2CC(C)(C)CC3=O)cc1 (stereo not drawn)	67.3	65.4	80.2	17.7*	68.7
CCCCNC(=O)CC1Nc2ccccc2NC1=O (stereo not drawn)	97.8	102.3	98.2	92.1	94.7
CC(C)(C)c1nnc(N/N=C/c2ccc(Br)cc2)n(N)c1=O	91.0	/	/	/	95.1
COC(=O)c1ccccc1NC(=O)C1CC(=O)N(c2ccc(C)cc2)C1 (stereo not drawn)	57.9	76.5	96.0	34.7*	66.0
Cc1ccc(Cc2nnc3n(-c4ccccc4)nc(C(=O)c4ccccc4)n3c2=O)cc1	39.7	54.8	95.2	21.1*	38.5
CCN(CC)c1ccc(NC(=O)c2cc(Cl)ccc2OC)cc1	66.6	30.5	73.9	48.1	63.8
Nc1nc(NC(=O)c2ccccc2)nn1-c1ccccc1	104.7	/	/	/	92.4
COc1ccc2c(c1)CCc1c(C(=O)Nc3cc(C)n(Cc4ccc(Cl)cc4)n3)noc1-2	87.4	52.0	59.9	5.3*	91.1
N/C(Cc1ccc(Cl)cc1)=N\OC(=O)C1CCCCC1	101.2	/	/	/	95.3
COc1ccccc1NC(=O)N(Cc1ccco1)Cc1cc2cc(C)cc(C)c2[nH]c1=O	29.9	60.5	105.0	18.6*	30.7
COc1ccc(-n2nc(C(=O)Nc3ccc4c(c3)OCO4)c3c4ccccc4n(C)c3c2=O)cc1	/	87.8	93.1	85.0	/
Cc1ccc(Nc2cc(C)nc(NCc3ccccc3)n2)cc1	1.0*	/	/	/	1.0*
O=C(NCc1ccco1)Nc1ccc2nsnc2c1	59.1	97.9	100.5	31.0*	62.6
CCOc1ccc(C(=O)CCN2CCCCC2)cc1	90.2	99.0	99.6	97.0	88.3
CCCCCCn1c(SCC(=O)Nc2cc(C)on2)nc2ccccc2c1=O	83.1	60.0	63.9	7.0*	32.0
COc1ccc2c(c1)nc(SCC(=O)c1cccs1)n2C	88.8	/	/	/	90.0
Cn1c(=O)c2c3c(sc2n2c(SCC(N)=O)nnc12)CC(C(C)(C)C)CC3 (stereo not drawn)	4.7	73.0	89.0	65.8	1.4*
Cc1cc(C)n(-c2nc3ccccc3c(=O)n2OCC(=O)N(C)C)n1	86.6	92.0	96.6	95.4	100.4
Cc1cc(NC2CCCCC2)nc(NCc2ccccc2)n1	3.2*	/	/	/	2.6*
